According to ChEMBL document CHEMBL4321861, “An Underlying Mechanism of Dual Wnt Inhibition and AMPK Activation: Mitochondrial Uncouplers Masquerading as Wnt Inhibitors” (J Med Chem, 2019):
Active and inactive are the calls of the source.

What was measured:
DLD-1 [1] = assay: Inhibition of mitochondrial oxidative phosphorylation in human DLD1 cells assessed as reduction in oxygen consumption rate by seahorse XFe96 analyser based assay; conditions: Mitochondria
Summary of the method: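 DLD-1 cells, ~3×10^4 per well, seeded a day ahead; medium switched to Seahorse XF modified medium with 25 mM glucose and 1 mM pyruvate. Mitochondrial stress test: 1 μM oligomycin A, test compound in DMSO in place of FCCP, then 1.0 μM rotenone plus 1.0 μM antimycin A. OCR recorded; ATP production rate by real-time ATP rate assay.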

DLD-1 [2] = assay: Induction of mitochondrial membrane potential disruption in human DLD1 cells at 3 uM measured after 2 hrs by TMRM staining based fluorescence microscopic analysis; conditions: Mitochondria
Summary of the method: (§1)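 Cells grown one day in 24-well plates: DLD-1 in DMEM + 10% serum, LS174T in RPMI1640 + 5% serum. Treated 2 h with compound in DMSO or DMSO, then stained with 100 nM TMRM for 15 min. Rinsed once with PBS and imaged by fluorescence microscopy at 568 nm.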

DLD-1 [3] = assay: Induction of mitochondrial dysfunction in human DLD1 cells assessed as reduction in mitochondrial ATP production at 3 uM by Seahorse XF real-time assay; conditions: Mitochondria
Summary of the method: (§2)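 About 3×10^4 cells seeded per well in XF96 plates. Next day medium switched to Seahorse XF medium with 25 mM glucose and 1 mM pyruvate. Compound given at 3 μM in DMSO; FCCP 1 μM as reference. Mitochondrial and glycolytic ATP production rates measured by XF Real-Time ATP Rate Assay.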

DLD-1 [4] = assay: Cytotoxicity against human DLD1 cells assessed as reduction in cell viability by Vi-Cell XR cell viability analyzer-based assay; assay type: functional
Summary of the method: (§3)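 Colon cancer cells plated at 3.5×10^4 per well in 12-well plates. LS174T were in EMEM + 10% FBS; DLD-1 were in DMEM + 10% FBS. After 24 h, compound in DMSO added (DMSO control). Cell number and viability counted on a Vi-Cell XR analyzer. Triplicate wells.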

[5] = molecular target: T1, AMP-activated protein kinase, AMPK (Homo sapiens) (UniProt P54646+O43741+P54619+Q9UGJ0+Q9Y478+Q13131+Q9UGI9); assay: Activation of AMPK in human LS174T cells assessed as increase in AMPK phosphorylation at T172 residue at 3 uM by Western blot analysis; assay type: cell-based
Summary of the method: (§4)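 Cells lysed in 50 mM HEPES, 100 mM NaCl, 2 mM EDTA, 1% glycerol, 50 mM NaF, 1 mM Na3VO4, 1% Triton X-100 with protease inhibitors. Western blot probed for total and phospho-AMPK and total and phospho-ACC, with actin loading control. Compounds given in DMSO. At least three independent repeats.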

LS174T [6] = assay: Inhibition of LiCl-induced Wnt signaling in human LS174T cells assessed as reduction in beta-catenin accumulation; assay type: cell-based
DLD-1 [7] = assay: Induction of mitochondrial dysfunction in human DLD1 cells assessed as increase in glycolytic ATP production at 3 uM by Seahorse XF real-time assay; conditions: Mitochondria; summary of the method: as §2
Homo sapiens [8] = species on record: Homo sapiens; assay: Inhibition of Wnt in human SW620 cells assessed as reduction in Axin2 expression at 1 uM by Western blot analysis; assay type: cell-based
Summary of the method: (§5)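 Colorectal cancer cells (DLD-1, LS174T, SW620) treated with a compound dose series in DMSO. Lysates immunoblotted for Axin2, c-Myc and cyclin D1. At least three independent repeats.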

LS174T [9] = assay: Inhibition of Wnt in human LS174T cells assessed as reduction in cyclin-D1 expression at 1 uM by Western blot analysis; assay type: cell-based; summary of the method: as §5
HEK293 [10] = assay: Inhibition of LiCl-activated Wnt signaling in HEK293 cells at 0.5 uM by TOPFlash reporter gene assay; assay type: cell-based; conditions: Homo sapiens
Summary of the method: (§6)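 Stable HEK293T Super 8xTOPFlash reporter line (pGL4.83 backbone, puromycin-selected), stimulated with 25 mM LiCl to stabilize β-catenin. Treated with compound in DMSO or DMSO. Luciferase read in 96- or 24-well format. AMPK inhibitor compound C used at 5 μM where applied. At least three independent repeats.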

[11] = molecular target: T1, AMP-activated protein kinase, AMPK (Homo sapiens); assay: Activation of AMPK in human LS174T cells assessed as […] phosphorylation at S79 residue at 3 uM by Western blot analysis; assay type: cell-based; summary of the method: as §4
LS174T [12] = assay: Induction of mitochondrial dysfunction in human LS174T cells assessed as reduction in mitochondrial ATP production at 3 uM by Seahorse XF real-time assay; conditions: Mitochondria; summary of the method: as §2
LS174T [13] = assay: Inhibition of Wnt in human LS174T cells assessed as reduction in c-Myc expression at 1 uM by Western blot analysis; assay type: cell-based; summary of the method: as §5
LS174T [14] = assay: Induction of mitochondrial dysfunction in human LS174T cells assessed as increase in glycolytic ATP production at 3 uM by Seahorse XF real-time assay; conditions: Mitochondria; summary of the method: as §2
Homo sapiens [15] = species on record: Homo sapiens; assay: Inhibition of Wnt in human DLD1 cells assessed as reduction in cyclin-D1 expression at 1 to 3 uM by Western blot analysis; assay type: cell-based; summary of the method: as §5
Homo sapiens [16] = species on record: Homo sapiens; assay: Inhibition of Wnt in human SW620 cells assessed as reduction in cyclin-D1 expression at 1 uM by Western blot analysis; assay type: cell-based; summary of the method: as §5
DLD-1 [17] = assay: Uncoupling of mitochondrial oxidative phosphorylation in human DLD1 cells at 3 uM in presence of oligomycin A by seahorse XFe96 analyser based assay; conditions: Mitochondria
Summary of the method: (§7)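 DLD-1 cells, about 3×10^4 per XF96 well, in XF medium with 25 mM glucose and 1 mM pyruvate. Mito stress sequence: oligomycin A 1 μM, then test compound 3 μM in DMSO in place of FCCP (FCCP 1 μM as control), then rotenone/antimycin A 1 μM each. Oxygen consumption rate recorded.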

Homo sapiens [18] = species on record: Homo sapiens; assay: Inhibition of Wnt in human SW620 cells assessed as reduction in c-Myc expression at 1 uM by Western blot analysis; assay type: cell-based; summary of the method: as §5
LS174T [19] = assay: Inhibition of Wnt in human LS174T cells assessed as reduction in Axin2 expression at 1 uM by Western blot analysis; assay type: cell-based; summary of the method: as §5
DLD-1 [20] = assay: Uncoupling of mitochondrial oxidative phosphorylation in human DLD1 cells assessed as increase in oxygen consumption rate at 3 uM in presence of oligomycin A by seahorse XFe96 analyser based assay; conditions: Mitochondria; summary of the method: as §7
HEK293 [21] = assay: Effect on FOP reporter expression in LiCl-induced HEK293T cells incubated for 24 hrs by luciferase reporter gene assay; assay type: functional, cell-based; conditions: Homo sapiens
Summary of the method: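 HEK293T cells transiently transfected with Super 8x TOPFlash or 8x FOPFlash plus control Renilla reporter. Wnt signaling activated with LiCl or Wnt3A. Cells treated with DMSO or compound in DMSO. Luciferase activity read.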

HEK293 [22] = assay: Inhibition of LiCl-activated Wnt signaling in HEK293 cells at 3 uM in presence of AMPK inhibitor compound C by TOPFlash reporter gene assay; assay type: cell-based; conditions: Homo sapiens; summary of the method: as §6
Homo sapiens [23] = species on record: Homo sapiens; assay: Inhibition of Wnt in human DLD1 cells assessed as reduction in Axin2 expression at 1 to 3 uM by Western blot analysis; assay type: cell-based; summary of the method: as §5
LS174T [24] = assay: Cytotoxicity against human LS174T cells assessed as reduction in cell viability by Vi-Cell XR cell viability analyzer-based assay; assay type: functional; summary of the method: as §3
Homo sapiens [25] = species on record: Homo sapiens; assay: Inhibition of Wnt in human DLD1 cells assessed as reduction in c-Myc expression at 1 to 3 uM by Western blot analysis; assay type: cell-based; summary of the method: as §5
LS174T [26] = assay: Induction of mitochondrial membrane potential disruption in human LS174T cells at 3 uM measured after 2 hrs by TMRM staining based fluorescence microscopic analysis; conditions: Mitochondria; summary of the method: as §1
Liver [27] = assay: Uncoupling of mitochondrial oxidative phosphorylation in mouse liver mitochondria assessed as increase in oxygen consumption rate at 1 to 5 uM in presence of oligomycin A by seahorse XFe96 analyser based assay
Summary of the method: (§8)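 Mouse liver mitochondria isolated by differential centrifugation in mannitol/sucrose/HEPES/EGTA buffer, pH 7.2. Loaded at 6 μg/well in KCl/HEPES/MgCl2/KH2PO4 respiration buffer, pH 7.2, at 37 °C. OCR measured on XFe96.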

[28] = molecular target: T1, AMP-activated protein kinase, AMPK (Homo sapiens); assay: Activation of AMPK (unknown origin) assessed as increase in AMPK phosphorylation at T172 residue at 3 uM by Western blot analysis; assay type: protein-complex assay; summary of the method: as §4
[29] = molecular target: T1, AMP-activated protein kinase, AMPK (Homo sapiens); assay: Activation of AMPK (unknown origin) assessed as […] phosphorylation at S79 residue at 3 uM by Western blot analysis; assay type: protein-complex assay; summary of the method: as §4
HEK293 [30] = assay: Inhibition of LiCl-activated Wnt signaling in HEK293 cells at 3 uM by TOPFlash reporter gene assay; assay type: cell-based; conditions: Homo sapiens; summary of the method: as §6
LS174T [31] = assay: Induction of mitochondrial membrane potential disruption in human LS174T cells measured after 2 hrs by TMRM staining based fluorescence microscopic analysis; conditions: Mitochondria; summary of the method: as §1
[32] = molecular target: T1, AMP-activated protein kinase, AMPK (Homo sapiens); assay: Activation of AMPK in human LS174T cells assessed as […] phosphorylation at S79 residue at 3 uM measured within 15 mins by Western blot analysis; assay type: cell-based; summary of the method: as §4
Liver [33] = assay: Uncoupling of mitochondrial oxidative phosphorylation in mouse liver mitochondria assessed as increase in oxygen consumption rate in presence of oligomycin A by seahorse XFe96 analyser based assay; summary of the method: as §8
[34] = molecular target: T1, AMP-activated protein kinase, AMPK (Homo sapiens); assay: Activation of AMPK in human LS174T cells assessed as increase in AMPK phosphorylation at T172 residue at 3 uM measured within 15 mins by Western blot analysis; assay type: cell-based; summary of the method: as §4
DLD-1 [35] = assay: Induction of mitochondrial membrane potential disruption in human DLD1 cells measured after 2 hrs by TMRM staining based fluorescence microscopic analysis; conditions: Mitochondria; summary of the method: as §1

CCCCCCC1C(=O)O[C@H](C)[C@H](NC(=O)c2cccc(NC=O)c2O)C(=O)O[C@@H](C)[C@@H]1OC(=O)CC(C)C (some centres undefined)
active: inhibition (DLD-1 [1])

O=C(Nc1nnc(C(F)(F)F)s1)NC(CC(F)(F)F)(C(F)(F)F)C(F)(F)F
800 nM: IC50 (LS174T [24])
inactive: inhibition (HEK293 [10]) | Activity (HEK293 [21])
active: Activity (DLD-1 [2]) | Activity (DLD-1 [3]) | Activity [5] | inhibition (LS174T [6]) | Activity (DLD-1 [7]) | inhibition (Homo sapiens [8]) | inhibition (LS174T [9]) | Activity [11] | Activity (LS174T [12]) | inhibition (LS174T [13]) | Activity (LS174T [14]) | inhibition (Homo sapiens [15]) | inhibition (Homo sapiens [16]) | Activity (DLD-1 [17]) | inhibition (Homo sapiens [18]) | inhibition (LS174T [19]) | Activity (DLD-1 [20]) | inhibition (HEK293 [22]) | inhibition (Homo sapiens [23]) | inhibition (Homo sapiens [25]) | Activity (LS174T [26])
960 nM: IC50 (DLD-1 [4])

Cc1cc([N+](=O)[O-])ccc1N(C)S(=O)(=O)c1cc(Cl)ccc1Cl
inactive: Activity (Liver [27]) | Activity [28] | Activity [29] | inhibition (HEK293 [30])

Cc1cc([N+](=O)[O-])ccc1NS(=O)(=O)c1cc(Cl)ccc1Cl
active: Activity (DLD-1 [3]) | inhibition (LS174T [6]) | Activity (DLD-1 [7]) | Activity (LS174T [31]) | Activity (LS174T [12]) | Activity (LS174T [14]) | Activity (DLD-1 [17]) | Activity [32] | Activity (Liver [33]) Dose-dependent effect | Activity [34] | Activity (DLD-1 [20]) | Activity (DLD-1 [35])

C=C(C)[C@H]1Cc2c(ccc3c2O[C@@H]2COc4cc(OC)c(OC)cc4[C@@H]2C3=O)O1
active: inhibition (DLD-1 [1])

CC[C@@H]1/C=C/C=C/C[C@H](C)[C@@H](O)[C@](C)(O)C(=O)[C@H](C)[C@@H](O)[C@H](C)C(=O)[C@H](C)[C@@H](O)[C@H](C)/C=C/C(=O)O[C@H]2[C@@H](C)[C@@H](CC1)O[C@@]1(CC[C@@H](C)[C@@H](C[C@@H](C)O)O1)[C@@H]2C
active: inhibition (DLD-1 [1])
